Measured values from ChEMBL document CHEMBL5705899 (Biochem J, 2014).
Calls of active or inactive are those of the source. The calls are words filed in the database; no cut-off is given here.

Assays:
[1] = target: MAP kinase-activated protein kinase 2 (Homo sapiens) (UniProt P49137); assay: Inhibition of recombinant human N-terminal GST/C-terminal Myc-tagged MAPKAPK2 (46 to 400 residues) expressed in Escherichia coli assessed as remaining activity at 1 uM using KKLNRTLSVA as substrate incubated for 30 mins in presence of [gamma-33P]ATP by filter binding method relative to control
[2] = target: Inhibitor of nuclear factor kappa-B kinase subunit epsilon (Homo sapiens) (UniProt Q14164); assay: Inhibition of recombinant human N-terminal GST-tagged IKKepsilon (1 to 716 residues) expressed in baculovirus infected Sf21 cells assessed as remaining activity at 1 uM using MBP as substrate incubated for 30 mins in presence of [gamma-33P]ATP by filter binding method relative to control
[3] = target: Ephrin type-B receptor 1 (Homo sapiens) (UniProt P54762); assay: Inhibition of human EPHB1 at 1 uM using polyEY as substrate in presence of 33P-ATP by ProQinase assay
[4] = target: Tyrosine-protein kinase Fyn (Homo sapiens) (UniProt P06241); assay: Inhibition of human FYN at 1 uM using polyEY as substrate in presence of 33P-ATP by ProQinase assay
[5] = target: SRSF protein kinase 1 (Homo sapiens) (UniProt Q96SB4); assay: Inhibition of human SRPK1 at 1 uM using MBP as substrate in presence of 33P-ATP by ProQinase assay
[6] = target: MAP kinase-interacting serine/threonine-protein kinase 1 (Homo sapiens) (UniProt Q9BUB5); assay: Inhibition of human MKNK1 at 1 uM using RB-S6P as substrate in presence of 33P-ATP by ProQinase assay
[7] = target: NUAK family SNF1-like kinase 1 (Homo sapiens) (UniProt O60285); assay: Inhibition of human ARK5 at 1 uM using RBER-CHKtide as substrate in presence of 33P-ATP by ProQinase assay
[8] = target: Calcium/calmodulin-dependent protein kinase type II subunit delta (Homo sapiens) (UniProt Q13557); assay: Inhibition of human CAMK2D at 1 uM using RBER-CHKtide as substrate in presence of 33P-ATP by ProQinase assay
[9] = target: Eukaryotic translation initiation factor 2-alpha kinase 1 (Homo sapiens) (UniProt Q9BQI3); assay: Inhibition of human HRI at 1 uM using casein as substrate in presence of 33P-ATP by ProQinase assay
[10] = target: Dual specificity tyrosine-phosphorylation-regulated kinase 4 (Homo sapiens) (UniProt Q9NR20); assay: Inhibition of human DYRK4 at 1 uM using RBER-CHKtide as substrate in presence of 33P-ATP by ProQinase assay
[11] = target: Dual specificity tyrosine-phosphorylation-regulated kinase 1A (Homo sapiens) (UniProt Q13627); assay: Inhibition of human DYRK1A at 1 uM using RBER-CHKtide as substrate in presence of 33P-ATP by ProQinase assay
[12] = target: Dual specificity tyrosine-phosphorylation-regulated kinase 2 (Homo sapiens) (UniProt Q92630); assay: Inhibition of human DYRK2 at 1 uM using RBER-IRStide as substrate in presence of 33P-ATP by ProQinase assay
[13] = target: Serine/threonine-protein kinase MRCK alpha (Homo sapiens) (UniProt Q5VT25); assay: Inhibition of human CDC42BPA at 1 uM using RB-S6P as substrate in presence of 33P-ATP by ProQinase assay
[14] = target: Lymphokine-activated killer T-cell-originated protein kinase (Homo sapiens) (UniProt Q96KB5); assay: Inhibition of human PBK at 1 uM using histon H1 as substrate in presence of 33P-ATP by ProQinase assay
[15] = target: Serine/threonine-protein kinase N1 (Homo sapiens) (UniProt Q16512); assay: Inhibition of human PRK1 at 1 uM using RBER-CHKtide as substrate in presence of 33P-ATP by ProQinase assay
[16] = target: CDK6/cyclin D1 (Homo sapiens) (UniProt P24385+Q00534); assay: Inhibition of human CDK6/CycD1 at 1 uM using RBER-CHKtide as substrate in presence of 33P-ATP by ProQinase assay; format: protein-complex assay
[17] = target: G protein-coupled receptor kinase 6 (Homo sapiens) (UniProt P43250); assay: Inhibition of human GRK6 at 1 uM using casein as substrate in presence of 33P-ATP by ProQinase assay
[18] = target: Cyclin-dependent kinase 1/cyclin B1 (Homo sapiens) (UniProt P06493+P14635); assay: Inhibition of human CDK1/CycB1 at 1 uM using RBER-CHKtide as substrate in presence of 33P-ATP by ProQinase assay; format: protein-complex assay
[19] = target: Serine/threonine-protein kinase TAO2 (Homo sapiens) (UniProt Q9UL54); assay: Inhibition of human TAOK2 at 1 uM using casein as substrate in presence of 33P-ATP by ProQinase assay
[20] = target: Inhibitor of nuclear factor kappa-B kinase subunit alpha (Homo sapiens) (UniProt O15111); assay: Inhibition of human IKKalpha at 1 uM using RBER-CHKtide as substrate in presence of 33P-ATP by ProQinase assay
[21] = target: Mitogen-activated protein kinase kinase kinase 3 (Homo sapiens) (UniProt Q99759); assay: Inhibition of human MEKK3 at 1 uM using casein as substrate in presence of 33P-ATP by ProQinase assay
[22] = target: Mitogen-activated protein kinase 14 (Homo sapiens) (UniProt Q16539); assay: Inhibition of human p38alpha at 1 uM using ATF2 as substrate in presence of 33P-ATP by ProQinase assay
[23] = target: Phosphatidylinositol 4,5-bisphosphate 3-kinase catalytic subunit gamma isoform (Homo sapiens, UniProt P48736); assay: Inhibition of recombinant human N-terminal His6-tagged PI3Kgamma (2 to 1102 residues) expressed in baculovirus expression system at 1 uM using diC8 PIP2 as substrate incubated for 75 mins by ADP-Glo assay
[24] = target: Phosphatidylinositol 4,5-bisphosphate 3-kinase catalytic subunit alpha isoform (Homo sapiens, UniProt P42336); assay: Inhibition of PI3Kalpha (unknown origin) using PtdIns(4,5)P2 as substrate preincubated for 20 mins followed by substrate addition and measured after 80 mins by Kinase-Glo assay
Summary of the method: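 PIK3CA at 20 nM in 50 mM Tris/HCl pH 7.4, 0.05% CHAPSO, 10 mM MgCl2 and 2.1 mM DTT was pre-incubated with inhibitor at varying concentrations for 20 min. Then 80 μM PtdIns(4,5)P2 and 8 μM ATP (below apparent Km) were added, with 2% DMSO final. The reaction ran 80 min at ambient temperature, followed by Kinase-Glo Plus for 20 min and a luminescence read.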

[25] = target: Phosphatidylinositol 3-kinase C2 domain-containing subunit gamma (Homo sapiens, UniProt O75747); assay: Inhibition of human PIK3C2G using PIP2/PS as substrate by ADP-Glo assay

Dual specificity tyrosine-phosphorylation-regulated kinase 2 (Homo sapiens), sequence (Q92630 whole entry): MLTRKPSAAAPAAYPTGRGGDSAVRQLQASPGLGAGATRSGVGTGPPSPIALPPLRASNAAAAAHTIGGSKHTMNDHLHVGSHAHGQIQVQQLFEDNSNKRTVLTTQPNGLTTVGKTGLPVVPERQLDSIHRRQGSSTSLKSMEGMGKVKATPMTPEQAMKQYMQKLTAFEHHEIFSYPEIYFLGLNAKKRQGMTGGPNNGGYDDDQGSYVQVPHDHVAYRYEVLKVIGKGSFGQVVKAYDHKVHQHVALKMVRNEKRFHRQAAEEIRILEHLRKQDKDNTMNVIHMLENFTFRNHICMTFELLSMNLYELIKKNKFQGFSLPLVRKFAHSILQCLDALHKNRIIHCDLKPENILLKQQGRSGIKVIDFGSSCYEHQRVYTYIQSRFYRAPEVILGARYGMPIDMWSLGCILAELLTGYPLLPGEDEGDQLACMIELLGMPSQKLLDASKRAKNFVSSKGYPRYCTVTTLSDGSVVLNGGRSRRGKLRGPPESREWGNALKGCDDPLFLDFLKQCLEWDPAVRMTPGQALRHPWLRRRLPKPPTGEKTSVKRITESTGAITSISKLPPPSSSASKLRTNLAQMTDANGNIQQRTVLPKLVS
Dual specificity tyrosine-phosphorylation-regulated kinase 4 (Homo sapiens), sequence (Q9NR20 whole entry): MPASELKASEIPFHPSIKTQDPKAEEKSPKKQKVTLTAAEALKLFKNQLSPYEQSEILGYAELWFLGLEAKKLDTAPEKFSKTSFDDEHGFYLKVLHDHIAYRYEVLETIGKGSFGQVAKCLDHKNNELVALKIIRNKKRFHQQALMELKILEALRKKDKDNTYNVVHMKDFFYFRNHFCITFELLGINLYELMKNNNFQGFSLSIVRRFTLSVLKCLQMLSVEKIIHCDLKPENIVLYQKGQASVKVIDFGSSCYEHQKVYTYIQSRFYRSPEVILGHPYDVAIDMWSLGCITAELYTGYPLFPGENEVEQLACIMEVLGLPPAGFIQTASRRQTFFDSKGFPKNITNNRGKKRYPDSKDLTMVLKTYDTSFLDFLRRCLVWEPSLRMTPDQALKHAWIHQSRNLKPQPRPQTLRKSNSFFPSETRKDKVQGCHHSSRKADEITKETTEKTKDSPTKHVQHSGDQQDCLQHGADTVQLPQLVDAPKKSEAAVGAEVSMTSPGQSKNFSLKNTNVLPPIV
Serine/threonine-protein kinase TAO2 (Homo sapiens), sequence (Q9UL54 whole entry): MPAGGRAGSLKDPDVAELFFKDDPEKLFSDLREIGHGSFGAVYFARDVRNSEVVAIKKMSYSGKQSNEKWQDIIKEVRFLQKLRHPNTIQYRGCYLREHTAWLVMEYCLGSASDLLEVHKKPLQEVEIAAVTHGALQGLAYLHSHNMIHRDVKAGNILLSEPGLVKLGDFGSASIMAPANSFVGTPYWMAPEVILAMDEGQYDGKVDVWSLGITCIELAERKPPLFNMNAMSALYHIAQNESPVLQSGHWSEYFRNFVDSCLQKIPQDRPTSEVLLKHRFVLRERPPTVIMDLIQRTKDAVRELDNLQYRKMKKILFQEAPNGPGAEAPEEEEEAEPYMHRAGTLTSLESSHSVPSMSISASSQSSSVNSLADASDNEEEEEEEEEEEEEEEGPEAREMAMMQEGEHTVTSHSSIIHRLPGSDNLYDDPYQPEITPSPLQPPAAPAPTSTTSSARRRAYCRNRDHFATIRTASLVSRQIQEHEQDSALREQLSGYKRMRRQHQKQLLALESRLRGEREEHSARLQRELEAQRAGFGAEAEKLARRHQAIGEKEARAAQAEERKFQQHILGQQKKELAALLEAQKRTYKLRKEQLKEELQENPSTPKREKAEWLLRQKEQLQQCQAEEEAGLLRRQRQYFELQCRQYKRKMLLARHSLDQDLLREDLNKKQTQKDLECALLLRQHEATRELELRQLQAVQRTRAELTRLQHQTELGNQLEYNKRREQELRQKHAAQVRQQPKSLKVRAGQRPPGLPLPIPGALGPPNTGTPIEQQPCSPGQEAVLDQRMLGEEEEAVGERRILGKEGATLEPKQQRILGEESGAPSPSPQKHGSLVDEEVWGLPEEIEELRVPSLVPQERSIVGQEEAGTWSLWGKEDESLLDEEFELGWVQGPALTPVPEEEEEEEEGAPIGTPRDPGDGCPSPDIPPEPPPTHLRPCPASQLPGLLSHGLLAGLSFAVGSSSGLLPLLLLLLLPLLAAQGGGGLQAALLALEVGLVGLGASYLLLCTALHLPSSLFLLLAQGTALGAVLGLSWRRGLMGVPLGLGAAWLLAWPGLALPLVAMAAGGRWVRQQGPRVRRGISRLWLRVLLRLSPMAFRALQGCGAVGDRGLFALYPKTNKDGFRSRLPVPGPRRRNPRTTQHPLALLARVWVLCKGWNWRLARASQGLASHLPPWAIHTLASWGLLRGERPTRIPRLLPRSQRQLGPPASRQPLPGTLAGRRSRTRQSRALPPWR
Lymphokine-activated killer T-cell-originated protein kinase (Homo sapiens), sequence (Q96KB5 whole entry): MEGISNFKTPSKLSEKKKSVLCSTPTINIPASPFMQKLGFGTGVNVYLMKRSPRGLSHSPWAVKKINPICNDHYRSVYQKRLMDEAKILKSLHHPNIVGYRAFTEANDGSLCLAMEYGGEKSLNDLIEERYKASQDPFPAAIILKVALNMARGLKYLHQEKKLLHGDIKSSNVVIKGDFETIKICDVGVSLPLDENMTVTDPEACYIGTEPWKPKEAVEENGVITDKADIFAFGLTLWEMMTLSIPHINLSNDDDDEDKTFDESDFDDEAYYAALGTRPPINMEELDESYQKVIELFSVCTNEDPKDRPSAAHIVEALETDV
Serine/threonine-protein kinase MRCK alpha (Homo sapiens), sequence (Q5VT25 whole entry): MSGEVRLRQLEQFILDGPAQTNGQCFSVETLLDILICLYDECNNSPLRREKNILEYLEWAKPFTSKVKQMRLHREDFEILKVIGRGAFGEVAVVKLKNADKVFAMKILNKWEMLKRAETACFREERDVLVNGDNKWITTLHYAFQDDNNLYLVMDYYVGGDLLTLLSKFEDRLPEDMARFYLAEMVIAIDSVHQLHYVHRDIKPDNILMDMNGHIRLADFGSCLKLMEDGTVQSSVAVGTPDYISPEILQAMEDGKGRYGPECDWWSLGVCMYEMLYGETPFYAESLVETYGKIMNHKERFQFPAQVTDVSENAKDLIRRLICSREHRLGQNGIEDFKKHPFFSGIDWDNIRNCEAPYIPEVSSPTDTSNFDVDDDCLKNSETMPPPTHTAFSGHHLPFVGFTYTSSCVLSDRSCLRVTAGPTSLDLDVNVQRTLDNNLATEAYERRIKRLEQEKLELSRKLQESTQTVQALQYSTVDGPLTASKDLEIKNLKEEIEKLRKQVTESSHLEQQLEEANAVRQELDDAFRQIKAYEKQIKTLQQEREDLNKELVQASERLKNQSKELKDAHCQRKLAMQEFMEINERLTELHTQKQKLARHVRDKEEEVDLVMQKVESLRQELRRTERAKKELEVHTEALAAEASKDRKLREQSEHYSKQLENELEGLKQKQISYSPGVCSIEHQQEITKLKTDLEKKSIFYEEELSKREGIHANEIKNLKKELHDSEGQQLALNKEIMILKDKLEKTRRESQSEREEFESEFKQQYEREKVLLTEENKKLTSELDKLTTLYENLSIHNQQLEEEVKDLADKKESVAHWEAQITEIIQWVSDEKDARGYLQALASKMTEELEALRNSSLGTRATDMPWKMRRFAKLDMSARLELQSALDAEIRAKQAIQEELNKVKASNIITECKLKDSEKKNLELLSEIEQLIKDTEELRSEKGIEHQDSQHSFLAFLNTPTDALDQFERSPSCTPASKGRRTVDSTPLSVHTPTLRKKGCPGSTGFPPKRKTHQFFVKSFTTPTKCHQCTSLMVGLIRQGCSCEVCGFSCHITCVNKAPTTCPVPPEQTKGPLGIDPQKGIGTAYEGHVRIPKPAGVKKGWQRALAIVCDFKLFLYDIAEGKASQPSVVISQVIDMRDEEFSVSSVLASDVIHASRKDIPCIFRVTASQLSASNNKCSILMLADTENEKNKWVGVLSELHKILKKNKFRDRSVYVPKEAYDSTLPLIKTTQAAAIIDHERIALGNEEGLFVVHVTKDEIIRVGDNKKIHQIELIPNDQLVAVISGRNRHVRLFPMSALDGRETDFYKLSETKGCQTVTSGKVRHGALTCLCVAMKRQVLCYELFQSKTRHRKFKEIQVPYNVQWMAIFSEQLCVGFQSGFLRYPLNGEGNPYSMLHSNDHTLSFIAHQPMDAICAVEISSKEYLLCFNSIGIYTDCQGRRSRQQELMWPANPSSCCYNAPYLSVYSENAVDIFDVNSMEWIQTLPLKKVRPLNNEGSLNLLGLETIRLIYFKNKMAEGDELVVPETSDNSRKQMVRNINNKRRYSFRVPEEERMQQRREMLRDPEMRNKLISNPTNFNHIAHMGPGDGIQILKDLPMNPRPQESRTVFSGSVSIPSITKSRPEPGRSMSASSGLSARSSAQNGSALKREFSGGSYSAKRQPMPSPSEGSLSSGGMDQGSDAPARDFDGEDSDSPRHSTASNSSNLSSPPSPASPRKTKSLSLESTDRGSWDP
G protein-coupled receptor kinase 6 (Homo sapiens), sequence (P43250 whole entry, looked up): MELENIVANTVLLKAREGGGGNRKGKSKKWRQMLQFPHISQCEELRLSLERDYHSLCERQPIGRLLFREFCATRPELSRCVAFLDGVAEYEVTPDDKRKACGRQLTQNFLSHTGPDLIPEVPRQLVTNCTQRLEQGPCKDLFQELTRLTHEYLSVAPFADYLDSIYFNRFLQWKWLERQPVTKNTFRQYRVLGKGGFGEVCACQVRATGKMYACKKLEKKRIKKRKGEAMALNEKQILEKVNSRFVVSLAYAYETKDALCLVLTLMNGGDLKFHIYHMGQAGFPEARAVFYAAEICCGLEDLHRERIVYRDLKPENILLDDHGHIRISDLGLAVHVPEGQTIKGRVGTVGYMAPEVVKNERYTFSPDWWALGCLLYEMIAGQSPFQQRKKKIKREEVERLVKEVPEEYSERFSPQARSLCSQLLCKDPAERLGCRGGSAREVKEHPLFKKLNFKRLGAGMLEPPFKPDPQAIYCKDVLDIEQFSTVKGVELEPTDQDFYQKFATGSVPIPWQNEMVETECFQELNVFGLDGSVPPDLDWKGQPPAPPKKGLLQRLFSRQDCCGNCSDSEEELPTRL

SMILES: CC(C)(O)CNc1ncc(-c2ccnc(Nc3ccnc(Cl)c3)n2)c(CC2CC2)n1
- Activity [1]: 110%
- Activity [2]: 103%
- inhibition [3]: inactive
- inhibition [4]: inactive
- inhibition [5]: inactive
- inhibition [6]: inactive
- inhibition [7]: inactive
- inhibition [8]: inactive
- inhibition [9]: inactive
- inhibition [10]: inactive
- inhibition [11]: inactive
- inhibition [12]: inactive
- inhibition [13]: inactive
- inhibition [14]: inactive
- inhibition [15]: inactive
- inhibition [16]: inactive
- inhibition [17]: inactive
- inhibition [18]: inactive
- inhibition [19]: inactive
- inhibition [20]: inactive
- inhibition [21]: inactive
- inhibition [22]: inactive
- inhibition [23]: inactive
- IC50 [24]: 8.04 µM
- IC50 [25]: > 10 µM
